# Source: ChEMBL document CHEMBL1135649, “CycloSal-BVDUMP pronucleotides: how to convert an antiviral-inactive nucleoside analogue into a bioactive compound against EBV” (J Med Chem, 2002)
# pEC50: −log10 of the molar value.
# Assays:
# [1] = Partition coefficient (logP); assay type: physicochemical; details: octanol/water
# Procedure, shortened: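 Compound dissolved in 0.3 mL 1-octanol and shaken with 0.3 mL water by vortexing for 10 min. Phases separated by centrifugation. Each phase analysed by RP-18 HPLC with UV detection at 250 nm. P taken from the ratio of aqueous and organic peak areas.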
# [2] = system: Nucleic Acid; assay: Effective concentration for the inhibition of Epstein-Barr virus EBV-DNA synthesis in human lymphoblastoid P3HR-1 cells; assay type: functional, cell-based; details: human gammaherpesvirus 4, P3HR-1
# Procedure, shortened: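 P3HR-1 (EBV producer) cells in RPMI-1640 with 10% heat-inactivated FCS at 36.5 °C, seeded at 10⁶ cells/mL. TPA 20 ng/mL added to induce virus production. Compound given at a range of concentrations for 7 days. DNA extracted and 10 μg used for slot blot hybridization with a digoxigenin-labeled EBV BamHI-W probe, chemiluminescence and densitometry. EC50 obtained by regression against untreated cells.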
# [3] = Selectivity index as the ratio of CC50 value to that of EC50 value.; assay type: functional
# Procedure, shortened: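 Selectivity index is CC50 (μM)/EC50 (μM). CC50 is for P3HR-1 growth over 7 days, read by cell count. EC50 is for EBV DNA synthesis in TPA-induced P3HR-1 cells over 7 days, read by slot blot.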
# [4] = system: P3HR-1; assay: Cytotoxic concentration for inhibition of human lymphoblastoid P3HR-1 cell growth; assay type: functional
# Procedure, shortened: (§1)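 P3HR-1 cells seeded at 2 × 10⁵ cells/mL and grown 7 days with compound at a range of concentrations. Cells counted on a particle counter. CC50 calculated as 50% inhibition of cell growth.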
# [5] = system: P3HR-1; assay: Cytotoxic concentration for the inhibition of P3HR-1 cell growth; assay type: functional; details: Homo sapiens; procedure, shortened: as §1
# [6] = Selectivity as the ratio of CC50 value to that of EC50 value.; assay type: functional
# Procedure, shortened: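 Ratio CC50/EC50, both in P3HR-1 cells over 7 days at varied concentrations. EC50: cells seeded at 10⁶ cells/mL, induced with TPA 20 ng/mL; EBV DNA in 10 μg total DNA by slot blot with digoxigenin-labeled BamHI-W probe, chemiluminescence and densitometry; regression against untreated cells. CC50: growth from 2 × 10⁵ cells/mL, cells counted with a particle counter.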
compound,measurement,setting,value
Cc1cccc2c1OP(=O)(OC[C@H]1O[C@@H](n3cc(/C=C/Br)c(=O)[nH]c3=O)C[C@@H]1OC(=O)[C@@H](N)CC(C)C)OC2 (stereo partly specified),logP,[1],0.4
same,pEC50,[2],4.64
same,SI,[3],2
same,CC50,[4],45 µM
Cc1cccc2c1OP(=O)(OC[C@H]1O[C@@H](n3cc(/C=C/Br)c(=O)[nH]c3=O)C[C@@H]1OC(=O)[C@@H](N)C(C)C)OC2 (stereo partly specified),logP,[1],-0.1
same,pEC50,[2],4.09
same,SI,[3],0.6
same,CC50,[4],47 µM
Cc1cccc2c1OP(=O)(OC[C@H]1O[C@@H](n3cc(/C=C/Br)c(=O)[nH]c3=O)C[C@@H]1OC(=O)[C@H]1CCCN1)OC2 (stereo partly specified),logP,[1],-0.4
same,pEC50,[2],≤ 3.86
same,CC50,[4],38 µM
CC(C)(C)c1cccc2c1OP(=O)(OC[C@H]1O[C@@H](n3cc(/C=C/Br)c(=O)[nH]c3=O)C[C@@H]1O)OC2 (stereo partly specified),logP,[1],2.9
same,pEC50,[2],4.49
same,SI,[3],2.5
same,CC50,[4],80 µM
O=c1[nH]c(=O)n([C@H]2C[C@H](O)[C@@H](CO)O2)cc1/C=C/Br [BRIVUDINE],logP,[1],0.33
same,pEC50,[2],< 3.52
same,CC50,[5],225 µM
Cc1cccc2c1OP(=O)(OC[C@H]1O[C@@H](n3cc(/C=C/Br)c(=O)[nH]c3=O)C[C@@H]1OC(=O)[C@H](N)C(C)C)OC2 (stereo partly specified),logP,[1],-0.1
same,pEC50,[2],< 3.86
same,CC50,[4],80 µM
Cc1cccc2c1OP(=O)(OC[C@H]1O[C@@H](n3cc(/C=C/Br)c(=O)[nH]c3=O)C[C@@H]1OC(=O)CN)OC2 (stereo partly specified),logP,[1],-0.8
same,pEC50,[2],4.36
same,SI,[3],2.1
same,CC50,[4],93 µM
O=c1[nH]c(=O)n([C@H]2C[C@H](O)[C@@H](COP3(=O)OCc4ccccc4O3)O2)cc1/C=C/Br (stereo partly specified),logP,[1],1.5
same,pEC50,[2],4.91
same,SI,[3],7.5
same,CC50,[4],92 µM
CCC(C)[C@@H](N)C(=O)O[C@H]1C[C@H](n2cc(/C=C/Br)c(=O)[nH]c2=O)O[C@@H]1COP1(=O)OCc2cccc(C)c2O1 (stereo partly specified),logP,[1],-0.02
same,pEC50,[2],< 3.87
same,CC50,[4],37 µM
COc1ccc2c(c1)COP(=O)(OC[C@H]1O[C@@H](n3cc(/C=C/Br)c(=O)[nH]c3=O)C[C@@H]1O)O2 (stereo partly specified),logP,[1],1.6
same,pEC50,[2],5.47
same,SI,[3],41
same,CC50,[4],137 µM
Cc1cc(C)c2c(c1)COP(=O)(OC[C@H]1O[C@@H](n3cc(/C=C/Br)c(=O)[nH]c3=O)C[C@@H]1O)O2 (stereo partly specified),logP,[1],2.2
same,pEC50,[2],4.84
same,SI,[3],9.9
same,CC50,[4],143 µM
Cc1cccc2c1OP(=O)(OC[C@H]1O[C@@H](n3cc(/C=C/Br)c(=O)[nH]c3=O)C[C@@H]1OC(=O)[C@@H]1CCCN1)OC2 (stereo partly specified),logP,[1],-0.4
same,pEC50,[2],≤ 3.86
same,CC50,[4],36 µM
CC(=O)O[C@H]1C[C@H](n2cc(/C=C/Br)c(=O)[nH]c2=O)O[C@@H]1COP1(=O)OCc2cccc(C)c2O1 (stereo partly specified),logP,[1],2.2
same,CC50,[4],109 µM
O=c1[nH]c(=O)n([C@H]2C[C@H](O)[C@@H](COP3(=O)OCc4cc(Cl)ccc4O3)O2)cc1/C=C/Br (stereo partly specified),logP,[1],1.8
same,pEC50,[2],4.59
same,SI,[3],3.1
same,CC50,[4],80 µM
Cc1cccc2c1OP(=O)(OC[C@H]1O[C@@H](n3cc(/C=C/Br)c(=O)[nH]c3=O)C[C@@H]1OC(=O)[C@H](N)Cc1ccccc1)OC2 (stereo partly specified),logP,[1],0.5
same,pEC50,[2],4.33
same,SI,[3],1.4
same,CC50,[4],66 µM
CCC(C)[C@H](N)C(=O)O[C@H]1C[C@H](n2cc(/C=C/Br)c(=O)[nH]c2=O)O[C@@H]1COP1(=O)OCc2cccc(C)c2O1 (stereo partly specified),logP,[1],-0.02
same,pEC50,[2],< 3.87
same,CC50,[4],78 µM
CC(=O)CCC(=O)O[C@H]1C[C@H](n2cc(/C=C/Br)c(=O)[nH]c2=O)O[C@@H]1COP1(=O)OCc2cccc(C)c2O1 (stereo partly specified),logP,[1],2.3
same,pEC50,[2],< 3.79
same,CC50,[4],152 µM
Cc1cccc2c1OP(=O)(OC[C@H]1O[C@@H](n3cc(/C=C/Br)c(=O)[nH]c3=O)C[C@@H]1OC(=O)[C@H](N)CC(C)C)OC2 (stereo partly specified),logP,[1],0.4
same,pEC50,[2],< 3.87
same,CC50,[4],65 µM
CCCCCCCCCCC(=O)O[C@H]1C[C@H](n2cc(/C=C/Br)c(=O)[nH]c2=O)O[C@@H]1COP1(=O)OCc2cccc(C)c2O1 (stereo partly specified),logP,[1],2.8
same,pEC50,[2],< 3.83
same,CC50,[5],> 299 µM
Cc1cccc2c1OP(=O)(OC[C@H]1O[C@@H](n3cc(/C=C/Br)c(=O)[nH]c3=O)C[C@@H]1OC(=O)CC(C)C)OC2 (stereo partly specified),logP,[1],2.4
same,pEC50,[2],< 3.77
same,CC50,[4],104 µM
Cc1cccc2c1OP(=O)(OC[C@H]1O[C@@H](n3cc(/C=C/Br)c(=O)[nH]c3=O)C[C@@H]1O)OC2 (stereo partly specified),logP,[1],1.9
same,pEC50,[2],5.39
same,SI,[3],30
same,CC50,[4],122 µM
Nc1nc2c(ncn2COCCO)c(=O)[nH]1 [ACYCLOVIR],pEC50,[2],5.17
same,CC50,[5],392 µM
same,Selectivity,[6],58
CCCCCCC(=O)O[C@H]1C[C@H](n2cc(/C=C/Br)c(=O)[nH]c2=O)O[C@@H]1COP1(=O)OCc2cccc(C)c2O1 (stereo partly specified),logP,[1],2.6
same,pEC50,[2],< 3.79
same,CC50,[5],> 326 µM
Cc1cccc2c1OP(=O)(OC[C@H]1O[C@@H](n3cc(/C=C/Br)c(=O)[nH]c3=O)C[C@@H]1OC(=O)[C@@H](N)Cc1ccccc1)OC2 (stereo partly specified),logP,[1],0.5
same,pEC50,[2],≤ 3.89
same,CC50,[4],35 µM
